Assay outcomes from PubChem BioAssay.
Only some compounds are listed: those with a hit (about 3% of all), similar ones and a draw of the others.
NPY-Y1 PAM-ag = human NPY-Y1 potentiation or agonism, primary screen. P25929. NPY-Y1 expressing cells, potentiator/agonist activation. activation, % at 3.6 µM. 0.37% of 220,000 active. AID 1304; in the data active = activation above about 33%, passing the limit was not always enough;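 note: cells stimulated with NPY at EC10 then isoproterenol at EC100; 0% = low agonist plus stimulus and 100% = saturating agonist plus stimulus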
Hsp70 act = switches on Hsp70 transcription. HeLa Hsp70 promoter luciferase reporter, luminescence; scaled: vehicle 0, proteasome-inhibitor control 100%. activation, % at 10 µM. 0.04% of 200,000 active. AID 1203;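 active = activation above the mean across all tested compounds plus 3 SD, cutoff set per campaign, cut at about 5.5% in these data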;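 note: 100% = MG132 at 30 µM as the positive control and 0% = DMSO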
NPY2 pot ag = human NPY-Y2 potentiation or agonism, primary screen; P49146; cells expressing NPY-Y2, potentiator/agonist read-out; activation, % at 3.6 µM; 0.45% of 220,000 active; AID 1359; in the data active = activation above about 27%;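 note: cells stimulated with NPY near EC25 plus isoproterenol at EC100; 0% = vehicle plus submaximal agonist and 100% = vehicle plus saturating agonist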
Target sequence (P49146 whole entry, looked up): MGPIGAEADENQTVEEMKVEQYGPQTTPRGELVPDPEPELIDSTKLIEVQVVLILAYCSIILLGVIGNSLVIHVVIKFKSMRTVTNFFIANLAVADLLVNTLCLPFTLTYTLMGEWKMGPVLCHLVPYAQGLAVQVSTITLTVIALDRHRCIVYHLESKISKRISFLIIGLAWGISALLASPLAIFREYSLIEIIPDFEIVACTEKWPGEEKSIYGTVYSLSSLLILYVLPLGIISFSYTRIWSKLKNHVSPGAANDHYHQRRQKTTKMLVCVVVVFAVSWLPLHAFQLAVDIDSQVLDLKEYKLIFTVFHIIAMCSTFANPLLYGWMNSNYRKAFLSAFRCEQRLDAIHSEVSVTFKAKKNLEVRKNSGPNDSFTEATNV
NPY-Y2 antag = blocks the human neuropeptide Y Y2 receptor; P49146; NPY-Y2 expressing cells, antagonist mode; inhibition, % at 2.7 µM; 0.99% of 140,000 active; in the data active = inhibition above about 17%;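 note: 0% = vehicle with agonist challenge and 100% = reference antagonist with challenge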
NPY-Y1 antag = blocks the human neuropeptide Y Y1 receptor; HEK293-CNG Y1 cells, membrane potential fluorescence; NPY at EC95, then isoproterenol; P25929; AID 1040; 1% of 200,000 active; inhibition, % at 3.6 µM;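 active = inhibition above the campaign mean inhibition of all tested compounds plus 3 SD, cut at about 20% in these data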;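 note: 0% = DMSO wells given NPY plus isoproterenol and 100% = isoproterenol alone without NPY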
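Material: HEK293 cells co-expressing NPY Y1 receptor and cyclic-nucleotide gated channel. Timing: compound incubation 1 h at room temperature, readout 45 min post-stimulation. Signal: fluorescence, membrane potential probe.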
Wee1 stabilizer = blocks degradation of human Wee1 kinase. HeLa Luc-Wee1K328M stability, luciferase luminescence; 100% = proteasome inhibitor MG132 effect. reporter increase, % at 5 µM. P30291. AID 1321. 1.2% of 220,000 active;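 active = activation above the mean of all tested compounds plus 3 SD, set per screening run, cut at about 8.8% in these data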;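 note: cells exposed to compound for 20 h before luminescence read; 0% = DMSO alone and 100% = MG132 at 30 µM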
NPY-Y1 antag ct = human NPY-Y1 antagonism in NPY-Y2 counter-screen. cell-based NPY-Y1 antagonism counterscreen. shares compounds with NPY-Y2 antag. inhibition, % at 3.6 µM. 19% of 710 active; in the data active = inhibition above about 20%;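 note: cells challenged with NPY then isoproterenol with cAMP sensed through a CNG channel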
NPY2 antag conf = confirmation of human neuropeptide Y receptor Y2 antagonists. shares compounds with NPY-Y2 antag. HEK293 NPY-Y2 CNG channel, membrane potential fluorescence. inhibition, % at 2.8 µM. 32% of 710 active. AID 1257;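 active = mean inhibition of triplicate wells above the hit cutoff set in the primary screen, cut at about 17% in these data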;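 note: 0% = DMSO with NPY challenge and 100% = BIIE0246 high control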
An asterisk follows results filed as active.

CCn1cc(CN(C)S(=O)(=O)c2ccc3ccccc3c2)c(C)n1 was read as NPY-Y1 PAM-ag 0.6, Hsp70 act -0.5, NPY2 pot ag 14.3, NPY-Y2 antag 24.6*, NPY-Y1 antag -1.4, Wee1 stabilizer 3.1, NPY-Y1 antag ct 11.9 and NPY2 antag conf 1.4.
CC(=O)c1sc2nsc(SCCN3CCCC3)c2c1N was read as NPY-Y1 PAM-ag 8.2, NPY2 pot ag 1.5 and Wee1 stabilizer 1.2.
Screening CCCC[C@@H]1C[C@H]1[C@@H](NC(=O)c1ccco1)c1ccc(Cl)cc1 returned NPY-Y1 PAM-ag -25.1, Hsp70 act 0.1, NPY2 pot ag 2.4, NPY-Y2 antag 1.6, NPY-Y1 antag 8.8 and Wee1 stabilizer -2.1.
OC(CNCc1ccc(F)cc1)(c1ccc(F)cc1)c1ccc(F)cc1 was read as NPY-Y1 PAM-ag -8.7, Hsp70 act -0.1, NPY2 pot ag -2.1, NPY-Y2 antag 19.8*, NPY-Y1 antag 15.5, Wee1 stabilizer 1.8, NPY-Y1 antag ct 16.4 and NPY2 antag conf 10.4.
For Cc1ccc(-c2nn3c(C)nnc3c3ccccc23)cc1S(=O)(=O)NC(C)c1ccccc1 (stereo not given) the results were NPY-Y1 PAM-ag -7.7, Hsp70 act -0.4, NPY2 pot ag -25.6, NPY-Y2 antag 17.6*, NPY-Y1 antag 4.3, Wee1 stabilizer -3.7, NPY-Y1 antag ct 11.5 and NPY2 antag conf 19.1*.
`c1ccc2c(N3CCCCC3)nc(N3CCCCC3)nc2c1` gave NPY-Y1 PAM-ag -7.2, Hsp70 act 0.1, NPY2 pot ag -16.4, NPY-Y2 antag 23.1*, NPY-Y1 antag -0.1, Wee1 stabilizer 2.8, NPY-Y1 antag ct 4.6 and NPY2 antag conf 1.5.
For N#Cc1nc(COc2ccc(Cl)cc2)oc1N1CCCCCC1 the results were NPY-Y1 PAM-ag -41.6, Hsp70 act -0.3, NPY2 pot ag -19.0, NPY-Y2 antag 17.2*, NPY-Y1 antag 12.4, Wee1 stabilizer 2.2, NPY-Y1 antag ct 18.7 and NPY2 antag conf 17.7*.
COc1ccccc1OCC(O)Cn1c(=N)n(CCN2CCCCC2)c2ccccc21 (stereo not given) was read as NPY-Y1 PAM-ag -52.7, Hsp70 act -0.4, NPY2 pot ag -7.2, NPY-Y2 antag 44.9*, NPY-Y1 antag 17.0, Wee1 stabilizer -3.3, NPY-Y1 antag ct 31.4* and NPY2 antag conf 38.9*.
COc1ccc(C(=O)N2CCN(C(=O)Cc3ccccc3)CC2)cc1 was read as NPY-Y1 PAM-ag -9.4, Hsp70 act -0.1, NPY2 pot ag -8.0, NPY-Y1 antag 0.6 and Wee1 stabilizer -0.7.
Cc1ccc(NC(=O)NCc2ccc3c(c2)OCO3)cc1C was read as NPY-Y1 PAM-ag -18.2, Hsp70 act -0.3, NPY2 pot ag -17.2, NPY-Y1 antag 0.5 and Wee1 stabilizer 3.5.
Cc1cc(C)cc(N(CCC(=O)Nc2nnc(C3CC3)s2)S(=O)(=O)c2ccc(Cl)cc2)c1 was read as NPY-Y1 PAM-ag -4.6, Hsp70 act -0.1, NPY2 pot ag 3.0, NPY-Y2 antag 2.0, NPY-Y1 antag 2.3 and Wee1 stabilizer -1.2.
`C/C(=N/Oc1nc(C)cc(C)n1)c1ccc(F)cc1` gave NPY-Y1 PAM-ag 21.2, Hsp70 act 0.7, NPY2 pot ag 0.0, NPY-Y2 antag 1.8, NPY-Y1 antag -1.3 and Wee1 stabilizer -0.5.
NC(=O)c1ccc(NC(=O)c2ccc(CN3CCOCC3)cc2)cc1 was read as NPY-Y1 PAM-ag 3.4, Hsp70 act -0.1, NPY2 pot ag 12.5, NPY-Y2 antag 1.2, NPY-Y1 antag -4.5 and Wee1 stabilizer 0.8.
O=C(c1ccccc1)c1coc2ccc(O)c(CN3CCOCC3)c12 was read as NPY-Y1 PAM-ag -30.4, Hsp70 act 0.2, NPY2 pot ag -10.0, NPY-Y2 antag 5.7, NPY-Y1 antag 1.9 and Wee1 stabilizer -1.5.
